Test results: ChEMBL document CHEMBL1142148, “Antibiotic susceptibility profile of bifidobacteria as affected by oxgall, acid, and hydrogen peroxide stress” (2007)
Values after ≈ are worked out from the molar mass of the structure shown.

Experiments:
Bifidobacterium animalis [1] = test: Antimicrobial activity against Bifidobacterium animalis ATCC 27536; type: functional
In short: (§1)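 Broth microdilution in MRS plus 0.05% L-cysteine-HCl. Mid-log culture adjusted to OD650 0.1, giving about 2.5 × 10^4 to 5.0 × 10^4 CFU/well, then added to twofold serial dilutions of agent. Plates incubated anaerobically at 37°C for 18 h and read at OD650. MIC is the lowest concentration matching the uninoculated blank OD, taken as the median of four repeats.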

Bifidobacterium bifidum [2] = test: Antimicrobial activity against Bifidobacterium bifidum R0071; type: functional; in short: as §1
Bifidobacterium bifidum [3] = test: Antimicrobial activity against Bifidobacterium bifidum ATCC 15696; type: functional; in short: as §1
Bifidobacterium bifidum [4] = test: Antimicrobial activity against Bifidobacterium bifidum BB12; type: functional; in short: as §1
Bifidobacterium breve [5] = test: Antimicrobial activity against Bifidobacterium breve ATCC 15700; type: functional; in short: as §1
[6] = Antimicrobial activity against Bifidobacterium infantis ATCC 15697; type: functional, Bifidobacterium longum subsp. infantis; details: Bifidobacterium longum; in short: as §1
Bifidobacterium longum [7] = test: Antimicrobial activity against Bifidobacterium longum ATCC 15708; type: functional; in short: as §1
Bifidobacterium longum [8] = test: Antimicrobial activity against Bifidobacterium longum R0175; type: functional; in short: as §1
Bifidobacterium longum [9] = test: Antimicrobial activity against Bifidobacterium longum P/N 601377; type: functional; in short: as §1
[10] = system: Bifidobacterium pseudolongum; test: Antimicrobial activity against Bifidobacterium pseudolongum ATCC 25562; type: functional; in short: as §1
[11] = system: Bifidobacterium thermophilum; test: Antimicrobial activity against Bifidobacterium thermophilum ATCC 25866; type: functional; in short: as §1
Bifidobacterium breve [12] = test: Antimicrobial activity against Bifidobacterium breve R0070; type: functional; in short: as §1
Bifidobacterium animalis [13] = test: Antimicrobial activity against 60 min 1 M HCl-stressed Bifidobacterium animalis ATCC 27536 after 18 hrs; type: functional
In short: (§2)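 Mid-log MRS culture pelleted and resuspended in MRS broth brought to pH 2.0 with 1 M HCl, held anaerobically at 37°C for 60 min, then subcultured in MRS (pH 6.5) for 24 h anaerobically before MIC testing by broth microdilution (as for unstressed cells). Table footnote gives 18 h anaerobic regrowth after the stress. MIC is the median of four repetitions.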

Bifidobacterium bifidum [14] = test: Antimicrobial activity against 60 min 1 M HCl-stressed Bifidobacterium bifidum R0071 after 18 hrs; type: functional; in short: as §2
Bifidobacterium bifidum [15] = test: Antimicrobial activity against 60 min 1 M HCl-stressed Bifidobacterium bifidum BB12 after 18 hrs; type: functional; in short: as §2
Bifidobacterium breve [16] = test: Antimicrobial activity against 60 min 1 M HCl-stressed Bifidobacterium breve ATCC 15700 after 18 hrs; type: functional; in short: as §2
Bifidobacterium breve [17] = test: Antimicrobial activity against 60 min 1 M HCl-stressed Bifidobacterium breve R0070 after 18 hrs; type: functional; in short: as §2
[18] = Antimicrobial activity against 60 min 1 M HCl-stressed Bifidobacterium infantis ATCC 15697 after 18 hrs; type: functional, Bifidobacterium longum subsp. infantis; details: Bifidobacterium longum; in short: as §2
Bifidobacterium longum [19] = test: Antimicrobial activity against 60 min 1 M HCl-stressed Bifidobacterium longum ATCC 15707 after 18 hrs; type: functional; in short: as §2
Bifidobacterium longum [20] = test: Antimicrobial activity against 60 min 1 M HCl-stressed Bifidobacterium longum R0175 after 18 hrs; type: functional; in short: as §2
Bifidobacterium longum [21] = test: Antimicrobial activity against 60 min 1 M HCl-stressed Bifidobacterium longum P/N 601377 after 18 hrs; type: functional; in short: as §2
[22] = system: Bifidobacterium pseudolongum; test: Antimicrobial activity against 60 min 1 M HCl-stressed Bifidobacterium pseudolongum ATCC 25562 after 18 hrs; type: functional; in short: as §2
[23] = system: Bifidobacterium thermophilum; test: Antimicrobial activity against 60 min 1 M HCl-stressed Bifidobacterium thermophilum ATCC 25866 after 18 hrs; type: functional; in short: as §2
Bifidobacterium animalis [24] = test: Antimicrobial activity against 90 mins oxgall-stressed Bifidobacterium animalis ATCC 27536 after 18 hrs; type: functional
In short: (§3)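 Cells pelleted from mid-log MRS culture and resuspended in MRS (initial pH 6.5) with 0.3% (wt/vol) oxgall for 90 min anaerobically at 37°C. They were then regrown in MRS pH 6.5 for 24 h (footnote: 18 h) anaerobically and tested for MIC by the same broth microdilution assay. Median of four repetitions.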

Bifidobacterium bifidum [25] = test: Antimicrobial activity against 90 mins oxgall-stressed Bifidobacterium bifidum R0071 after 18 hrs; type: functional; in short: as §3
Bifidobacterium bifidum [26] = test: Antimicrobial activity against 90 mins oxgall-stressed Bifidobacterium bifidum ATCC 15696 after 18 hrs; type: functional; in short: as §3
Bifidobacterium bifidum [27] = test: Antimicrobial activity against 90 mins oxgall-stressed Bifidobacterium bifidum BB12 after 18 hrs; type: functional; in short: as §3
Bifidobacterium breve [28] = test: Antimicrobial activity against 90 mins oxgall-stressed Bifidobacterium breve ATCC 15700 after 18 hrs; type: functional; in short: as §3
Bifidobacterium breve [29] = test: Antimicrobial activity against 90 mins oxgall-stressed Bifidobacterium breve R0070 after 18 hrs; type: functional; in short: as §3
[30] = Antimicrobial activity against 90 mins oxgall-stressed Bifidobacterium infantis ATCC 15697 after 18 hrs; type: functional, Bifidobacterium longum subsp. infantis; details: Bifidobacterium longum; in short: as §3
Bifidobacterium longum [31] = test: Antimicrobial activity against 90 mins oxgall-stressed Bifidobacterium longum ATCC 15707 after 18 hrs; type: functional; in short: as §3
Bifidobacterium longum [32] = test: Antimicrobial activity against 90 mins oxgall-stressed Bifidobacterium longum ATCC 15708 after 18 hrs; type: functional; in short: as §3
Bifidobacterium longum [33] = test: Antimicrobial activity against Bifidobacterium longum ATCC 15707; type: functional; in short: as §1
Bifidobacterium longum [34] = test: Antimicrobial activity against 90 mins oxgall-stressed Bifidobacterium longum R0175 after 18 hrs; type: functional; in short: as §3
Bifidobacterium longum [35] = test: Antimicrobial activity against 90 mins oxgall-stressed Bifidobacterium longum P/N 601377 after 18 hrs; type: functional; in short: as §3
[36] = system: Bifidobacterium pseudolongum; test: Antimicrobial activity against 90 mins oxgall-stressed Bifidobacterium pseudolongum ATCC 25562 after 18 hrs; type: functional; in short: as §3
[37] = system: Bifidobacterium thermophilum; test: Antimicrobial activity against 90 mins oxgall-stressed Bifidobacterium thermophilum ATCC 25866 after 18 hrs; type: functional; in short: as §3
Bifidobacterium animalis [38] = test: Antimicrobial activity against 90 mins hydrogen peroxide-stressed Bifidobacterium animalis ATCC 27536 after 18 hrs; type: functional
In short: (§4)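 Stress applied for 90 min at 37°C under anaerobic conditions, using MRS (initial pH 6.5) containing H2O2 at each strain's own inhibitory concentration. The H2O2 level was set beforehand by microplate tolerance testing. Challenged cells were regrown in MRS for 24 h (footnote: 18 h) before MIC testing by broth microdilution. Median of four repetitions.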

Bifidobacterium bifidum [39] = test: Antimicrobial activity against 90 mins hydrogen peroxide-stressed Bifidobacterium bifidum R0071 after 18 hrs; type: functional; in short: as §4
Bifidobacterium bifidum [40] = test: Antimicrobial activity against 90 mins hydrogen peroxide-stressed Bifidobacterium bifidum BB12 after 18 hrs; type: functional; in short: as §4
Bifidobacterium breve [41] = test: Antimicrobial activity against 90 mins hydrogen peroxide-stressed Bifidobacterium breve ATCC 15700 after 18 hrs; type: functional; in short: as §4
Bifidobacterium breve [42] = test: Antimicrobial activity against 90 mins hydrogen peroxide-stressed Bifidobacterium breve R0070 after 18 hrs; type: functional; in short: as §4
Bifidobacterium longum [43] = test: Antimicrobial activity against 90 mins hydrogen peroxide-stressed Bifidobacterium longum ATCC 15707 after 18 hrs; type: functional; in short: as §4
Bifidobacterium longum [44] = test: Antimicrobial activity against 90 mins hydrogen peroxide-stressed Bifidobacterium longum ATCC 15708 after 18 hrs; type: functional; in short: as §4
Bifidobacterium longum [45] = test: Antimicrobial activity against 90 mins hydrogen peroxide-stressed Bifidobacterium longum R0175 after 18 hrs; type: functional; in short: as §4
Bifidobacterium longum [46] = test: Antimicrobial activity against 90 mins hydrogen peroxide-stressed Bifidobacterium longum P/N 601377 after 18 hrs; type: functional; in short: as §4
[47] = system: Bifidobacterium thermophilum; test: Antimicrobial activity against 90 mins hydrogen peroxide-stressed Bifidobacterium thermophilum ATCC 25866 after 18 hrs; type: functional; in short: as §4

MIC (Bifidobacterium animalis [1]): 250 µg/mL (≈ 407 µM) | MIC (Bifidobacterium bifidum [2]): 250 µg/mL (≈ 407 µM) | MIC (Bifidobacterium bifidum [3]): 250 µg/mL (≈ 407 µM) | MIC (Bifidobacterium bifidum [4]): 250 µg/mL (≈ 407 µM) | MIC (Bifidobacterium breve [5]): 250 µg/mL (≈ 407 µM) | MIC [6]: 250 µg/mL (≈ 407 µM) | MIC (Bifidobacterium longum [7]): 250 µg/mL (≈ 407 µM) | MIC (Bifidobacterium longum [8]): 250 µg/mL (≈ 407 µM) | MIC (Bifidobacterium longum [9]): 125 µg/mL (≈ 203 µM) | MIC [10]: 250 µg/mL (≈ 407 µM) | MIC [11]: 250 µg/mL (≈ 407 µM) | MIC (Bifidobacterium breve [12]): 250 µg/mL (≈ 407 µM) | MIC (Bifidobacterium animalis [13]): 250 µg/mL (≈ 407 µM) | MIC (Bifidobacterium bifidum [14]): 250 µg/mL (≈ 407 µM) | MIC (Bifidobacterium bifidum [15]): 125 µg/mL (≈ 203 µM) | MIC (Bifidobacterium breve [16]): 125 µg/mL (≈ 203 µM) | MIC (Bifidobacterium breve [17]): 250 µg/mL (≈ 407 µM) | MIC [18]: 250 µg/mL (≈ 407 µM) | MIC (Bifidobacterium longum [19]): 500 µg/mL (≈ 813 µM) | MIC (Bifidobacterium longum [20]): 250 µg/mL (≈ 407 µM) | MIC (Bifidobacterium longum [21]): 250 µg/mL (≈ 407 µM) | MIC [22]: 250 µg/mL (≈ 407 µM) | MIC [23]: 250 µg/mL (≈ 407 µM) | MIC (Bifidobacterium animalis [24]): 125 µg/mL (≈ 203 µM) | MIC (Bifidobacterium bifidum [25]): 62.5 µg/mL (≈ 102 µM) | MIC (Bifidobacterium bifidum [26]): 250 µg/mL (≈ 407 µM) | MIC (Bifidobacterium bifidum [27]): 250 µg/mL (≈ 407 µM) | MIC (Bifidobacterium breve [28]): 125 µg/mL (≈ 203 µM) | MIC (Bifidobacterium breve [29]): 62.5 µg/mL (≈ 102 µM) | MIC [30]: 500 µg/mL (≈ 813 µM) | MIC (Bifidobacterium longum [31]): 125 µg/mL (≈ 203 µM) | MIC (Bifidobacterium longum [32]): 500 µg/mL (≈ 813 µM) | MIC (Bifidobacterium longum [33]): 250 µg/mL (≈ 407 µM) | MIC (Bifidobacterium longum [34]): 62.5 µg/mL (≈ 102 µM) | MIC (Bifidobacterium longum [35]): 62.5 µg/mL (≈ 102 µM) | MIC [36]: 250 µg/mL (≈ 407 µM) | MIC [37]: 125 µg/mL (≈ 203 µM) | MIC (Bifidobacterium animalis [38]): 500 µg/mL (≈ 813 µM) | MIC (Bifidobacterium bifidum [39]): 125 µg/mL (≈ 203 µM) | MIC (Bifidobacterium bifidum [40]): 250 µg/mL (≈ 407 µM) | MIC (Bifidobacterium breve [41]): 250 µg/mL (≈ 407 µM) | MIC (Bifidobacterium breve [42]): 250 µg/mL (≈ 407 µM) | MIC (Bifidobacterium longum [43]): 250 µg/mL (≈ 407 µM) | MIC (Bifidobacterium longum [44]): 250 µg/mL (≈ 407 µM) | MIC (Bifidobacterium longum [45]): 125 µg/mL (≈ 203 µM) | MIC (Bifidobacterium longum [46]): 125 µg/mL (≈ 203 µM) | MIC [47]: 500 µg/mL (≈ 813 µM)
SMILES: NC[C@@H]1O[C@H](O[C@H]2[C@@H](O)[C@H](O[C@@H]3[C@@H](O)[C@H](N)C[C@H](N)[C@H]3O[C@H]3O[C@H](CN)[C@@H](O)[C@H](O)[C@H]3N)O[C@@H]2CO)[C@H](N)[C@@H](O)[C@@H]1O [FRAMYCETIN]
